Only some compounds are listed: those with a hit (about 2.9% of all), similar ones and a draw of the others.
Hck Nef HTS – human Hck-Nef kinase inhibition; Recombinant Hck-YEEI plus Nef, Z-Lyte FRET kinase assay; inhibition, % at 20 µM; 220,000 compounds, 0.68% hits;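 active means Hck-Nef kinase inhibition above about 50%, limit read from the data; inactive means inhibition below that limit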
Runt-CBFb FRET – blocks binding of human RUNX1 Runt domain to CBFb; Q01196+Q13951; Cerulean-Runt/Venus-CBFb FRET ratio 530/480, 1 h; inhibition, % at 20 µM; 220,000 compounds, 0.46% hits; AID 1496;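 active means inhibition over about 50% at 20 µM in the single-dose screen, limit read from the data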
Target sequence (Q01196 whole entry, looked up, the tested form may be a part): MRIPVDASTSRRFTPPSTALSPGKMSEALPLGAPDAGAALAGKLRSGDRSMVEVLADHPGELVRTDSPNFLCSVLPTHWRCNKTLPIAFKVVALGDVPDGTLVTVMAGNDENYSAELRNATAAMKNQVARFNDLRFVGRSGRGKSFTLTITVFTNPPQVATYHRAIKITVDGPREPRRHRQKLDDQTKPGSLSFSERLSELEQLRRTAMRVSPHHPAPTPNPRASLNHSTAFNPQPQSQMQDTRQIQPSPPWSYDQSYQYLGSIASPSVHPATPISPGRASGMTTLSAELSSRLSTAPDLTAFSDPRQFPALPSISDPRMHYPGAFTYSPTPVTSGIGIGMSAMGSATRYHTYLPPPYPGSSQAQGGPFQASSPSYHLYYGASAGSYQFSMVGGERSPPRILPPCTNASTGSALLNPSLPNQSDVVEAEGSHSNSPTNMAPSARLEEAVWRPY
Target sequence (Q13951 whole entry, looked up, the tested form may be a part): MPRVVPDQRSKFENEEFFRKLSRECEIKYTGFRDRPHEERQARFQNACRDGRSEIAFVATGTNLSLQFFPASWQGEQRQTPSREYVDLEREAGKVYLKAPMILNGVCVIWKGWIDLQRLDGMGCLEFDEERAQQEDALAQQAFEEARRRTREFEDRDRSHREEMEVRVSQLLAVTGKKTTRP
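System: Cerulean-labeled Runt domain protein | Quantity: 100 nM of each labeled protein | Schedule: 1 h compound exposure, room temperature | Detection: Fluorescence energy transfer, 422 nm excitation, 530/480 nm emission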
PfM18AAP inh – blocks P. falciparum M18 aspartyl aminopeptidase | 290,000 compounds, 1.2% hits | inhibition, % at 7.35 µM | recombinant PfM18AAP, H-Glu-NHMec fluorogenic cleavage;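 active means inhibition above the campaign mean inhibition over all tested compounds plus 3 SD, cut at about 28% in these data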
RanGTP-Impb inh – disruptors of Ran-importin-beta complex formation – biochemical, FRET, CFP-Ran, YFP-importin-beta, homogeneous, primary screen | cell-free CFP-Ran/YFP-importin-beta FRET ratio | inhibition, % (test concentration not listed) | 300,000 compounds, 1.1% hits;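 active means more than half of the replicate wells show a fall in the fluorescence ratio signal beyond about 16%, limit read from the data, passing the limit was not always enough; inconclusive means exactly half of the replicate wells pass the set limit; inactive means fewer than half of replicates pass the limit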
Runt-SMMHC FRET – Runt domain-CBFb-SMMHC interaction inhibition | Cerulean-Runt/Venus-CBFb-SMMHC FRET ratio 530/480, 1 h | inhibition, % at 20 µM | 220,000 compounds, 0.74% hits;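 active means mean inhibition across duplicate retests at 20 µM reaching about 50%, limit read from the data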;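 further: inhibitors lower the FRET ratio by blocking Runt binding to CBFb-SMMHC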
RBBP9 inhibitor – inhibitors of human serine hydrolase RBBP9; inhibition, % at 7.94 µM; 220,000 compounds, 0.2% hits; recombinant RBBP9, FP-Rh probe fluorescence polarization; O75884;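 active means inhibition above the campaign mean of all tested compounds plus 3 SD, cut at about 14% in these data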
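System: RBBP9 protein / Buffer or medium: Tris/NaCl buffer pH 8.0 with 0.1% Pluronic / Probe or stimulus: Serine-hydrolase probe FP-Rh, 375 nM pre-mixing / Dosing: 7.94 µM single dose, 0.794% DMSO / Times: enzyme-compound preincubation 30 min, then probe labeling 45 min, 25 °C / Technique: fluorescence polarization (mP), excitation 525 nm, emission 598 nm / Replication: singlicate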
Runt-CBFb TRFRET – disrupts human RUNX1 Runt domain binding to CBFb | TR-FRET RUNX1 Runt domain-CBFb binding | shares compounds with Runt-CBFb FRET | inhibition, % at 20 µM | 480 compounds, 20% hits; in the data active means inhibition above about 40%
Numbers stand for hits; 0 = inactive; ? = inconclusive; - = not tested or not shown.

SMILES | Hck Nef HTS | Runt-CBFb FRET | PfM18AAP inh | RanGTP-Impb inh | Runt-SMMHC FRET | RBBP9 inhibitor | others
COCCN1Cc2cc(=O)n3c([nH]c4ccccc43)c2C1=N | 0 | 0 | 0 | 0 | 0 | 0
COCCNC(=O)c1c(N)n(Cc2ccco2)c2nc3ccccc3nc12 | 0 | 58.4 | 0 | 90.5 | 0 | 0
Cn1cnc([N+](=O)[O-])c1Sc1ccc([N+](=O)[O-])cc1 | 0 | 0 | 0 | ? | 0 | 0
COc1ccc(N2C(=O)NC(=O)/C(=C/c3ccc4c(c3)Cc3ccccc3-4)C2=O)cc1 | 87.1 | - | 0 | 0 | 0 | 0
CC(Cc1ccccc1)NC(=O)c1ccc(N)cc1 (configuration not stated) | - | - | 0 | 0 | - | -
COCCNC(=O)Cn1cc(C=C2C(=O)NC(=O)NC2=O)c2ccccc21 | - | - | 30.9 | 0 | - | -
CC[N+](CC)(CC#CCO)CC#Cc1ccccc1 | 0 | 0 | 0 | 0 | 0 | 0
O=c1[nH]c(=S)n(-c2ccccc2Cl)c(O)c1C=NCCN1CCNCC1 | - | - | 0 | 0 | - | -
Nc1c(C(=O)OCc2ccccc2)c2nc3ccccc3nc2n1Cc1cccs1 | 0 | 0 | 0 | 0 | 0 | 0
CCC(C)NC(=O)c1c(N)n(CC2CCCO2)c2nc3ccccc3nc12 (configuration not stated) | 0 | 0 | 0 | 0 | 99.9 | 0
Cc1ccc(N2C(=O)NC(=O)/C(=C/c3cnn(-c4ccc(C)cc4)c3)C2=O)cc1 | 0 | 0 | 0 | 0 | 0 | 0
COc1ccc2c3c([nH]c2c1)C(C)NCC3 (configuration not stated) | 0 | 0 | 0 | ? | 85.4 | 0
Cc1nn(Cc2ccccc2)c(Cl)c1C(=O)OCC(=O)NCC1CCCO1 (configuration not stated) | 0 | 0 | 0 | 0 | 0 | 0
CCc1n[nH]c(CCN)n1 | 0 | 0 | 0 | 0 | 0 | 0
CN(C)C(=O)Oc1ccc2nnc3ccnn3c2c1 | - | - | 0 | 71.8 | - | -
CCC(C)NC(=O)c1c(N)n(CCCOC)c2nc3ccccc3nc12 (configuration not stated) | 0 | 0 | 0 | 112.5 | 0 | 0
c1ccc2sc(C3CCNCC3)nc2c1 | - | - | 0 | 0 | - | -
COCCCn1c(N)c(C(=O)Nc2sc3c(c2C(=O)OC)CCCC3)c2nc3ccccc3nc21 | 0 | 93.1 | 0 | 0 | 0 | 0
CCNCC1(c2ccc(OC)c(OC)c2)CCCC1 | 0 | 0 | 0 | 59.9 | 0 | 0
O=[N+]([O-])c1cccc2c([As](=O)(O)O)cccc12 | 0 | 0 | 0 | 0 | 0 | 0
CCCCn1c(NS(=O)(=O)c2ccccc2)c(C(=O)OCC)c2nc3ccccc3nc21 | 0 | 0 | 0 | 84.8 | 0 | 0
Cc1cc2c(C(C)C)c(O)c(O)c(C=O)c2c(O)c1-c1c(C)cc2c(C(C)C)c(O)c(O)c(C=O)c2c1O | 102.3 | 0 | 31.8 | - | 0 | 0
Cc1ccccc1N1C(=O)NC(=O)/C(=C\c2cc(Br)c(N3CCOCC3)o2)C1=O | 0 | 0 | 41.2 | 0 | 0 | 0
Cn1c(O)c(C(=Nc2ccccc2)SCc2ccc(Cl)cc2)c(=O)n(C)c1=O | 0 | 0 | 0 | 0 | 0 | 0
CCCCn1c(NC(=O)c2ccc(Br)o2)c(C(=O)OCC)c2nc3ccccc3nc21 | 0 | 0 | 0 | - | 0 | 0
SMILES | Hck Nef HTS | Runt-CBFb FRET | PfM18AAP inh | RanGTP-Impb inh | Runt-SMMHC FRET | RBBP9 inhibitor | others
CCC(C)OC(=O)c1c(N)n(Cc2cccs2)c2nc3ccccc3nc12 (configuration not stated) | 0 | 53.4 | 0 | 0 | 94.1 | 0 | Runt-CBFb TRFRET=0
C=CCn1c(O)c(C(CC)=Nc2cccc(C(=O)O)c2)c(=O)[nH]c1=O | 0 | 0 | 0 | 0 | 0 | 0
CCC(C)NC(=O)c1c(N)n(Cc2ccc3c(c2)OCO3)c2nc3ccccc3nc12 (configuration not stated) | 0 | 0 | 0 | 60.4 | 0 | 0
COc1cc(/C=C2\C(=O)NC(=O)N(c3ccccc3)C2=O)cc(OC)c1OC | 0 | 0 | 0 | 0 | 0 | 0
CCCCOCCCn1c(N)c(C(=O)OC(C)COC)c2nc3ccccc3nc21 (configuration not stated) | 0 | 0 | 0 | 0 | 127.7 | 0
COCCCNC(=O)c1c(NC(=O)c2ccccc2Cl)n(Cc2ccccc2)c2nc3ccccc3nc12 | 0 | 0 | 0 | 71.4 | 63.3 | 0
COc1ccc2[nH]c3c(c2c1)CCNC3C (configuration not stated) | - | - | 0 | 0 | - | -
COC(=O)C1=C(c2cc3ccccc3o2)C[C@@H]2CC[C@H]1N2C(=O)NCc1ccco1 | - | - | - | 0 | - | -
CCN1C[C@]2(COC)CC[C@H](O)[C@@]34C5C[C@H]6[C@H](O)C5[C@](O)(C[C@H]6OC)[C@@H]([C@H](OC)C23)[C@@H]14 (some centres not stated) | - | - | - | 0 | - | -
CC(N)Cc1c[nH]c2c1ccc1ccccc12 (configuration not stated) | - | - | 30.3 | 0 | - | -
COC(=O)Cn1cc(/C=C2\C(=O)NC(=O)N(c3ccccc3)C2=O)c2ccccc21 | - | - | 0 | 0 | - | -
O=[N+]([O-])c1ccc(N2CCCC(C(F)(F)F)C2)c2ccncc12 (configuration not stated) | - | - | 0 | 0 | - | -
COCCCn1c(N)c(C(=O)NCc2ccco2)c2nc3ccccc3nc21 | 0 | 59.6 | 0 | 57.7 | 81.2 | 0 | Runt-CBFb TRFRET=0
Cc1ccc(N2C(=O)NC(=O)/C(=C/c3ccoc3)C2=O)cc1 | 54.6 | 0 | 0 | - | 0 | 0
Cc1ccc(S(=O)(=O)NC(CC(=O)N2CCC3(CC2)OCCO3)c2ccco2)cc1 (configuration not stated) | 0 | 0 | 0 | 20.5 | 0 | 0
O=C(c1ccccc1F)N1C[C@H]2C[C@@H](C1)c1cccc(=O)n1C2 | - | - | 0 | 0 | - | -
C=CCNC(=O)c1c(N)n(Cc2ccco2)c2nc3ccccc3nc12 | 0 | 75.8 | 0 | 77.1 | 0 | 0
Cc1nc2ccsc2c(=O)n1-c1ccccc1Cl | - | - | - | 0 | - | -
CCC(N)Cc1c[nH]c2ccccc12 (configuration not stated) | 0 | 0 | 0 | 0 | 0 | 0
CC(C)(C)OC(=O)c1c(N)n(Cc2ccco2)c2nc3ccccc3nc12 | 0 | 70.6 | 0 | 31.8 | 58.7 | 0
CCOC(=O)c1c(C)n(Cc2ccc3c(c2)OCO3)c2ccc(O)cc12 | 0 | 0 | 0 | 0 | 0 | 0
CC(=O)O[C@H]1CCC2C3CCC4=CC(=O)CCC4=C3C=C[C@@]21C (some centres not stated) | - | - | 0 | 32.5 | - | -
CC(=O)Nc1ccc(S(=O)(=O)NC(CC(=O)N2CCC3(CC2)OCCO3)C(C)C)cc1 (configuration not stated) | 0 | 0 | 0 | 0 | 0 | 0
CN(C)C(=O)Oc1ccc(OC(=O)N(C)C)cc1 | 0 | 0 | 0 | ? | 0 | 0
